Reference: PMC6153321 (Pharmacology Research & Perspectives, 2018)
Bridge positions count the residues as written; N and C are the ends. Square brackets hold non-standard residues; d marks the D form. Ends that are not written are not given here. Peptide text beside a SMILES is read from it. I, II: the chains in the order shown. S5 = C=CCCC[C@](C)(N)C(=O)O

Assays:
RXFP3 [1] = target: T1, RXFP3 (Homo sapiens, UniProt Q9NSD7); test: CAMYEL BRET inhibition of forskolin-stimulated cAMP, CHO-RXFP3 cells; assay type: cell-based; settings: agonist 100 nmol L^−1‐10 μmol L^−1, at about 20‐25 minutes
T1 sequence (Q9NSD7 1-469): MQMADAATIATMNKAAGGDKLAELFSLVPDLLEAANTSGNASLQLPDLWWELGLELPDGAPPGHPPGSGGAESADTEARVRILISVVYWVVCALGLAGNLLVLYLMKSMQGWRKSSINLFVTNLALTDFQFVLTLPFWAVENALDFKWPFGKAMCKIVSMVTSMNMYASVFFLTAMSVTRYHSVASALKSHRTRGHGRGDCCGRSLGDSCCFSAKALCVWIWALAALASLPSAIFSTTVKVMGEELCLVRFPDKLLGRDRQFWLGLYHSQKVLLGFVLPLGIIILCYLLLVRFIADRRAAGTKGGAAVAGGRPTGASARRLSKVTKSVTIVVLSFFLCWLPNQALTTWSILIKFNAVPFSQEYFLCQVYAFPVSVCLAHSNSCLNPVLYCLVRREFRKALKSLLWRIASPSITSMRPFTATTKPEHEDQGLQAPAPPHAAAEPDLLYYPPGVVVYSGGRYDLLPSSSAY

RXFP3 [2] = target: T1, RXFP3; test: CAMYEL BRET inhibition of forskolin-stimulated cAMP, HEK-RXFP3 cells; assay type: cell-based; settings: 45 minutes, mean ± SEM, three independent experiments
β‐adrenoceptors [3] = test: CAMYEL BRET isoprenaline-induced cAMP, HEK293A parental cells; assay type: cell-based, human; settings: 10 μmol L^−1
Procedure, shortened: (§1)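 HEK293A parental or Gαs-knockout cells were co-transfected with CAMYEL and RXFP1, then reseeded overnight in phenol-red-free HEPES medium. Isoprenaline (10 μmol L⁻¹) served as a control for endogenous Gαs-coupled β-adrenoceptor signalling. Read-out: vehicle-subtracted, sign-inverted 535/475 nm BRET ratio; three independent experiments.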

β‐adrenoceptors [4] = test: CAMYEL BRET isoprenaline-induced cAMP, HEK293A ΔGαs cells; assay type: cell-based, human; settings: 10 μmol L^−1
Procedure, shortened: as §1

adenylate cyclase [5] = test: CAMYEL BRET forskolin-induced cAMP, HEK293A ΔGαs cells; assay type: cell-based, human
adenylate cyclase [6] = settings: cited from earlier work
adenylate cyclase [7] = test: CAMYEL BRET forskolin-induced cAMP, HEK-RXFP1 cells; assay type: cell-based, human; settings: 45 minutes, three independent experiments
Procedure, shortened: (§2)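 HEK cells stably expressing RXFP1 (HEK293T background) or RXFP2 were transiently transfected with CAMYEL, then reseeded next day in phenol-red-free complete medium with 25 mmol L⁻¹ HEPES. At 37°C, cells got coelenterazine h (5 μmol L⁻¹ final) for a 5-min baseline, then vehicle, forskolin or agonist for 45 min. Read-out was vehicle-subtracted citrine/Rluc BRET ratio, sign-inverted. Agonist curves at 5 and 45 min as % of 10 μmol L⁻¹ forskolin maximum; n=3.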

adenylate cyclase [8] = test: CAMYEL BRET forskolin-induced cAMP, HEK293A parental cells; assay type: cell-based, human; settings: 45 minutes, three independent experiments
adenylate cyclase [9] = test: CAMYEL BRET forskolin-induced cAMP, HEK-RXFP2 cells; assay type: cell-based, human; settings: 45 minutes
Procedure, shortened: as §2

adenylate cyclase [10] = test: CAMYEL BRET forskolin-induced cAMP, THP-1 CAMYEL cells; assay type: cell-based, human; settings: high-CAMYEL THP‐1 cells, three independent experiments
RXFP2 = RXFP2 (Homo sapiens, UniProt Q8WXD0); test: CAMYEL BRET real-time cAMP activation, HEK-RXFP2 cells; assay type: cell-based
Procedure, shortened: as §2

GH3B6 cells = settings: cited from earlier work

RXFP2, sequence (Q8WXD0 whole entry): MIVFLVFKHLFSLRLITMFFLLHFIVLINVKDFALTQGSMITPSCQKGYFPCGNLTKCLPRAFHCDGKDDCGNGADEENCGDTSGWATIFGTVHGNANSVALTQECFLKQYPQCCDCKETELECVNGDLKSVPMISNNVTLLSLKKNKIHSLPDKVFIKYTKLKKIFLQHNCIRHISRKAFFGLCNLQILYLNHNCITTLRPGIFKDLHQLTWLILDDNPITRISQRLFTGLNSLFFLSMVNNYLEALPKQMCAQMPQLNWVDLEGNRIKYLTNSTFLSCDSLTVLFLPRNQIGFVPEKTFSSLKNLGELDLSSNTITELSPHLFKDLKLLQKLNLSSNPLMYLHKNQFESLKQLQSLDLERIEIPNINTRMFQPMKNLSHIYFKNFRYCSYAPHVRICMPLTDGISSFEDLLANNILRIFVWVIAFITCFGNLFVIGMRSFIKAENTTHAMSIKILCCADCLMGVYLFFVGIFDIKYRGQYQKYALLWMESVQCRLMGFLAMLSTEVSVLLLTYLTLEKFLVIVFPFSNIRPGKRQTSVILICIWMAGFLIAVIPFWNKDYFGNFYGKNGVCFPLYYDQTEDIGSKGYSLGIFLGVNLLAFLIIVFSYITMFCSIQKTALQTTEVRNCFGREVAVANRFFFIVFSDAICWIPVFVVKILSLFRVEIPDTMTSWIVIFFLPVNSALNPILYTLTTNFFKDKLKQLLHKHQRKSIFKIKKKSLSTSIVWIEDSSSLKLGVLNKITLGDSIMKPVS

CC[C@H](C)[C@@H]1NC(=O)[C@H](Cc2ccccc2)NC(=O)[C@H](CCC(=O)O)NC(=O)[C@H](CCCNC(=N)N)NC(=O)CNC(=O)[C@@H](NC(=O)[C@H](CC(C)C)NC(=O)[C@H](CCCNC(=N)N)NC(=O)[C@@H](NC(=O)CNC(=O)[C@H](Cc2ccc(O)cc2)NC(=O)[C@@H]2CCCN2C(=O)[C@H](C)NC(=O)[C@H](C)NC(=O)[C@@H](N)CCCNC(=N)N)C(C)C)CSSC[C@H](N)C(=O)N[C@@H](CCCCN)C(=O)N[C@@H](Cc2c[nH]c3ccccc23)C(=O)NCC(=O)N[C@@H](C)C(=O)N[C@@H](CO)C(=O)N[C@@H](CCCCN)C(=O)N[C@@H](CO)C(=O)N[C@@H](CCC(=O)O)C(=O)N[C@@H]([C@@H](C)CC)C(=O)N[C@@H](CO)C(=O)N[C@@H](CO)C(=O)N[C@@H](CC(C)C)C(=O)N[C@H](C(=O)O)CSSC[C@@H](C(=O)NCC(=O)NCC(=O)N[C@@H](CO)C(=O)N[C@@H](CCCNC(=N)N)C(=O)N[C@@H](Cc2c[nH]c3ccccc23)C(=O)O)NC(=O)[C@H]([C@@H](C)O)NC(=O)[C@H](Cc2ccccc2)NC(=O)[C@H]([C@@H](C)CC)NC(=O)[C@H](C(C)C)NC(=O)[C@H](C)NC(=O)[C@H](CCCNC(=N)N)NC1=O [Analogue 2]
inhibition of forskolin-stimulated cAMP at higher concentrations (RXFP3 [1]): Complete or near‐complete inhibition | pEC50 (RXFP3 [2]): Ambiguous

CC(C)NCC(O)c1ccc(O)c(O)c1 (centres unmarked) [Isoprenaline]
cAMP response to isoprenaline (β‐adrenoceptors [3]): robust in the parental cells | cAMP response to isoprenaline (β‐adrenoceptors [4]): abolished in the ΔGαs cells

CC[C@H](C)[C@@H]1NC(=O)[C@H](Cc2ccccc2)NC(=O)[C@@](C)(NC(=O)[C@H](CCCNC(=N)N)NC(=O)CNC(=O)[C@@H](N)CO)CCCC=CCCC[C@@](C)(C(=O)N[C@H](C(=O)N[C@H](C(=O)N[C@@H](Cc2ccccc2)C(=O)N[C@H](C(=O)N[C@@H](CO)C(=O)NCC(=O)NCC(=O)N[C@@H](CO)C(=O)N[C@@H](CCCNC(=N)N)C(=O)N[C@@H](Cc2c[nH]c3ccccc23)C(N)=O)[C@@H](C)O)[C@@H](C)CC)C(C)C)NC(=O)[C@H](CCCNC(=N)N)NC1=O [Peptide 5] (H-SGR[S5]FIR[S5]VIFTSGGSRW-NH2; staple 4-8; N-terminus and C-terminus assumed)
inhibition of forskolin-stimulated cAMP at higher concentrations (RXFP3 [1]): Complete or near‐complete inhibition

C=C[C@@]1(C)CC(=O)[C@]2(O)[C@@]3(C)[C@@H](O)CCC(C)(C)[C@@H]3[C@H](O)[C@H](OC(C)=O)[C@@]2(C)O1 [forskolin]
potency of forskolin (pEC50) (adenylate cyclase [5]; 45 minutes, HEK293A ΔGαs with re‐expression of Gαs, three independent experiments): 7.1 ± 1.29 | forskolin-induced cAMP activity (adenylate cyclase [5]; HEK293A ΔGαs, without Gαs re-expression): very weak cAMP activity | forskolin concentration required to detect a cAMP increase (adenylate cyclase [5]; HEK293A ΔGαs, increase only transient): > 10 µmol/L | affinity for adenylate cyclase in the absence of Gαs (adenylate cyclase [6]): lower affinity for adenylate cyclase in the absence of Gαs | potency (pEC50) of forskolin (adenylate cyclase [7]): 6.77 ± 0.07 | potency of forskolin (pEC50) (adenylate cyclase [8]): 5.91 ± 0.04 | potency (pEC50) of forskolin (adenylate cyclase [9]; HEK‐RXFP2, three independent experiments): 5.92 ± 0.08 | forskolin potency in HEK‐RXFP2 relative to HEK‐RXFP1 cells (adenylate cyclase [9]; P < 0.01): nearly ten times lower than that seen in the HEK‐RXFP1 cells | potency of forskolin (pEC50) (adenylate cyclase [10]; 5 minutes): 5.29 ± 0.03 | potency of forskolin (pEC50) (adenylate cyclase [10]; 45 minutes): 4.93 ± 0.05

I: PTPEMREKLCGHHFVRALVRVCGGPRWSTEA / II: AAATNPARYCCLSGCTQQDLLTLCPY (disulfide I:10-II:11, I:22-II:24, II:10-II:15) [INSL3]
potency increase between 5 and 45 minutes (RXFP2; P < 0.01): ~10 fold | temporal pattern of cAMP activity (RXFP2; sub‐maximal concentrations): slow, sustained increases

thyrotropin‐releasing hormone
cAMP activity reported by AC8‐localized sensor (GH3B6 cells): increases in cAMP activity | cAMP activity reported by cytosolic or plasma membrane FRET biosensors (GH3B6 cells): not the cytosolic or membrane forms

vasoactive intestinal peptide: treatment of GH3B6 cells in cited work (ref 49) (HSDAVFTDNYTRLRKQMAVKKYLNSILN; ends and bridges not checked; UniProt P01282 125-152, looked up)
cAMP activity reported by AC8‐localized sensor (GH3B6 cells): not detected by an AC8‐localized sensor
